Common to all, as to assay: two-electrode voltage clamp, Xenopus oocytes
What all share (type): cell-based

Experiment [1] deals with T1, Hco-UNC-49BC (Haemonchus contortus, UniProt D6BK80).
T1 sequence (D6BK80 22-496): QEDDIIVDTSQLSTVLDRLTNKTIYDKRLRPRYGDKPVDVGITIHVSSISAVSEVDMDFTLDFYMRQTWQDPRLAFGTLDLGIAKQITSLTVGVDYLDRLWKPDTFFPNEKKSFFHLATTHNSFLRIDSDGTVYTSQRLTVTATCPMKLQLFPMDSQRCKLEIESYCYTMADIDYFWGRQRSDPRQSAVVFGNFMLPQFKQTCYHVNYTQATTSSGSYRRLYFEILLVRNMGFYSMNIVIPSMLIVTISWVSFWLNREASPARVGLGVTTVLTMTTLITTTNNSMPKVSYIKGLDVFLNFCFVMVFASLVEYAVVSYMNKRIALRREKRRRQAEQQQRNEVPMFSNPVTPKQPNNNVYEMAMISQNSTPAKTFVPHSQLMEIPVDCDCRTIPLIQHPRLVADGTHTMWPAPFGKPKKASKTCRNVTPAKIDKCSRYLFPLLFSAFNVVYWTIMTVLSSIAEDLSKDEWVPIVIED
T1 sequence (D6BJF3 22-440 partner): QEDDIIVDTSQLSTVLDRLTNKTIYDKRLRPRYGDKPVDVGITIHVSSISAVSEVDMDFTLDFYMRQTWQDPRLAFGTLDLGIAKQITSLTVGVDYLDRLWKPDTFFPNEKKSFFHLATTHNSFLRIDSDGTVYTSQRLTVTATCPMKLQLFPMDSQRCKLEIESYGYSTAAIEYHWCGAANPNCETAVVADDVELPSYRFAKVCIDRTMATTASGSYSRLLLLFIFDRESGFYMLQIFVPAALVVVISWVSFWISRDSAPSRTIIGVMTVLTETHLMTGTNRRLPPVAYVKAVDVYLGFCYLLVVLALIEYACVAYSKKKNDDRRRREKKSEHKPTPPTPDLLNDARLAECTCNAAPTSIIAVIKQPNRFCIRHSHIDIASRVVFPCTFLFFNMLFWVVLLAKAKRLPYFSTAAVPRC
In a few lines:
(§1)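 Oocytes from X. laevis, collagenase-treated in OR-2 (pH 7.5) for 2 h, were co-injected with wild-type or mutant hco-unc-49b cRNA plus wild-type hco-unc-49c cRNA and kept 48 h at 20ᵒC in supplemented ND96. Cells were clamped at −60 mV and GABA in ND96 was perfused, with 1–2 min ND96 washes between doses. Currents were normalised to each oocyte's maximal GABA response and fitted with a variable-slope Hill equation (≥5 oocytes, two batches).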

In experiment [2] the target is T2, Hco-UNC-49BC (Haemonchus contortus, UniProt D6BK80, R159A).
T2 sequence (D6BK80 22-496 R159A): T1 sequence (D6BK80 22-496)
T2 sequence (D6BJF3 22-440 partner): T1 sequence (D6BJF3 22-440 partner)
The procedure, abridged:
as §1

For experiment [3], the target named is T3, Hco-UNC-49BC (Haemonchus contortus, UniProt D6BK80, D83N).
T3 sequence (D6BK80 22-496 D83N): T1 sequence (D6BK80 22-496)
T3 sequence (D6BJF3 22-440 partner): T1 sequence (D6BJF3 22-440 partner)
In a few lines: as §1

In experiment [4] the target is T4, Hco-UNC-49BC (Haemonchus contortus, UniProt D6BK80, R241A).
T4 sequence (D6BK80 22-496 R241A): T1 sequence (D6BK80 22-496)
T4 sequence (D6BJF3 22-440 partner): T1 sequence (D6BJF3 22-440 partner)
The procedure, abridged:
as §1

The target in experiment [5] is T5, Hco-UNC-49BC (Haemonchus contortus, UniProt D6BK80, D83C).
T5 sequence (D6BK80 22-496 D83C): T1 sequence (D6BK80 22-496)
T5 sequence (D6BJF3 22-440 partner): T1 sequence (D6BJF3 22-440 partner)
The procedure, abridged:
as §1

The target of experiment [6] is T6, Hco-UNC-49BC (Haemonchus contortus, UniProt D6BK80, D83T).
T6 sequence (D6BK80 22-496 D83T): T1 sequence (D6BK80 22-496)
T6 sequence (D6BJF3 22-440 partner): T1 sequence (D6BJF3 22-440 partner)
In a few lines:
as §1

The target in experiment [7] is T7, Hco-UNC-49BC (Haemonchus contortus, UniProt D6BK80, H137A).
T7 sequence (D6BK80 22-496 H137A): T1 sequence (D6BK80 22-496)
T7 sequence (D6BJF3 22-440 partner): T1 sequence (D6BJF3 22-440 partner)
In a few lines:
as §1

Experiment [8] concerns the target T8, Hco-UNC-49BC (Haemonchus contortus, UniProt D6BK80, R241K).
T8 sequence (D6BK80 22-496 R241K): T1 sequence (D6BK80 22-496)
T8 sequence (D6BJF3 22-440 partner): T1 sequence (D6BJF3 22-440 partner)
The procedure, abridged: as §1

In experiment [9] the target is T9, Hco-UNC-49BC (Haemonchus contortus, UniProt D6BK80, D83E).
T9 sequence (D6BK80 22-496 D83E): T1 sequence (D6BK80 22-496)
T9 sequence (D6BJF3 22-440 partner): T1 sequence (D6BJF3 22-440 partner)
In a few lines: as §1

Experiment [10] deals with T10, Hco-UNC-49BC (Haemonchus contortus, UniProt D6BK80, H137K).
T10 sequence (D6BK80 22-496 H137K): T1 sequence (D6BK80 22-496)
T10 sequence (D6BJF3 22-440 partner): T1 sequence (D6BJF3 22-440 partner)
In a few lines: as §1

Experiment [11] addresses T11, Hco-UNC-49BC (Haemonchus contortus, UniProt D6BK80, E131A).
T11 sequence (D6BK80 22-496 E131A): T1 sequence (D6BK80 22-496)
T11 sequence (D6BJF3 22-440 partner): T1 sequence (D6BJF3 22-440 partner)
In a few lines:
as §1

For `NCCCC(=O)O` [GABA], the half-maximal effective concentration (EC50) at Hco-UNC-49BC [1] is 68 ± 17 µM; at Hco-UNC-49BC [2] it was 5470 ± 396 µM; on Hco-UNC-49BC [3], 342 ± 30 µM; at Hco-UNC-49BC [4] it was 5170 ± 473 µM; at Hco-UNC-49BC [5] it was 454 ± 47 µM; on Hco-UNC-49BC [6] it was 520 ± 34 µM. Moreover, the EC50 at Hco-UNC-49BC [7] is 2170 ± 173 µM; at Hco-UNC-49BC [8] it was 3790 ± 435 µM; at Hco-UNC-49BC [9], 276 ± 37 µM; on Hco-UNC-49BC [10], 4170 ± 745 µM; at Hco-UNC-49BC [11] it was 219 ± 21 µM.

(Values after publication PMC6287672 (International Journal for Parasitology: Drugs and Drug …, 2018).)
